Data published in ChEMBL document CHEMBL1129960, “Design, synthesis, and antiviral evaluation of 2-substituted 4,5-dichloro- and 4,6-dichloro-1-beta-D-ribofuranosylbenzimidazoles as potential agents for human cytomegalovirus infections” (J Med Chem, 1997).

Tests used:
[1] = tested on: Human betaherpesvirus 5; assay: Concentration required for 50% inhibition of HCMV replication was measured using a Plaque reduction assay; format: functional, organism-based
In short: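 HCMV Towne (P0) plaque reduction in HFF cells, ~100 pfu/cm². After adsorption, compound in growth medium at 4–8 concentrations in duplicate wells; 7–10 days at 37 °C. Crystal violet stain, microscopic plaque count. Percent plaque reduction vs no-drug wells; IC50 by linear regression vs log concentration.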

[2] = tested on: KB; assay: Inhibition of KB cell growth was determined; format: functional, cell-based; conditions: Homo sapiens
In short: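 KB cells seeded at 3000–5000/well and incubated overnight; compound at 6–8 concentrations in quadruplicate; 48 h at 37 °C in CO2, about two population doublings. Ethanol fixation, 0.1% crystal violet stain, acidified ethanol elution, read at 570 nm. IC50 by linear regression vs log concentration.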

[3] = tested on: HFF; assay: Visual cytotoxicity was scored on HFF cells at time of HCMV plaque enumeration; format: functional, cell-based; conditions: Homo sapiens
In short: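 Uninfected stationary HFF cells from the HCMV plaque assay plates, inspected microscopically for cytotoxicity at the time plaques were counted (7–10 days, 37 °C).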

[4] = tested on: Human alphaherpesvirus 1; assay: Antiviral activity was measured by plaque assay against HSV-1 virus by ELISA method; format: functional, organism-based
In short: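 HSV-1 (KOS) in BSC-1 cells, 10 000 cells/well seeded in MEM(E) + 10% calf serum, overnight at 37 °C; drug in quadruplicate plus 100 pfu/well virus; 3 days at 37 °C. ELISA read-out with HRP-rabbit anti-HSV-1 and TMB, absorbance at 450/570 nm. Percent reduction vs virus-only wells; IC50 by linear regression on log concentration.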

[5] = tested on: Human betaherpesvirus 5; assay: Concentration required for 90% inhibition of HCMV replication was measured using a yield reduction assay; format: functional
In short: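 HCMV yield reduction in HFF cells infected at moi 0.5–1 pfu/cell. Compound in duplicate as 1:3 serial dilutions from 100 to 0.05 μM; 7 days at 37 °C. One freeze-thaw, then progeny titered by plaque count on secondary HFF plates (1:3 dilutions). IC90 from regression of percent inhibition vs log concentration.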

Clc1cc(Cl)c2[nH]c(Cl)nc2c1
IC50 [1]: 5.1 µM
IC50 [2]: > 100 µM
IC50 [3]: 32 µM
IC50 [4]: > 100 µM

Clc1nc2c(Cl)c(Cl)ccc2[nH]1
IC50 [1]: 8 µM
IC50 [2]: 80 µM
IC50 [3]: 32 µM
IC50 [4]: > 100 µM

OC[C@H]1O[C@H](n2c(Br)nc3cc(Cl)c(Cl)cc32)[C@@H](O)[C@H]1O
IC50 [2]: > 100 µM
IC90 [5]: 0.2 µM

Nc1nc2c(Cl)cc(Cl)cc2[nH]1
IC50 [1]: > 100 µM
IC50 [3]: 100 µM
IC50 [4]: > 100 µM

OC[C@H]1O[C@@H](n2c(Cl)nc3cc(Cl)c(Cl)cc32)[C@H](O)[C@@H]1O
IC90 [5]: 1.4 µM

CSc1nc2c(Cl)cc(Cl)cc2n1C1O[C@H](CO)[C@@H](O)[C@H]1O (stereo partly drawn)
IC50 [1]: 110 µM
IC50 [2]: 270 µM
IC50 [3]: 150 µM
IC50 [4]: > 300 µM

[N-]=[N+]=Nc1nc2c(Cl)cc(Cl)cc2n1C1O[C@H](CO)[C@@H](O)[C@H]1O (stereo partly drawn)
IC50 [1]: 110 µM
IC90 [5]: 41 µM
IC50 [3]: > 100 µM

OC[C@H]1OC(n2c(Br)nc3c(Cl)c(Cl)ccc32)[C@H](O)[C@@H]1O (stereo partly drawn)
IC50 [1]: 2.4 µM
IC50 [2]: > 100 µM
IC90 [5]: 1 µM
IC50 [3]: 161 µM
IC50 [4]: > 100 µM

Nc1nc2c(Cl)cc(Cl)cc2n1C1O[C@H](CO)[C@@H](O)[C@H]1O (stereo partly drawn)
IC50 [1]: > 100 µM
IC50 [2]: > 300 µM
IC90 [5]: > 100 µM
IC50 [3]: > 100 µM
IC50 [4]: > 300 µM

OC[C@H]1OC(n2c(Cl)nc3c(Cl)cc(Cl)cc32)[C@H](O)[C@@H]1O (stereo partly drawn)
IC50 [1]: 10 µM
IC50 [2]: 230 µM
IC90 [5]: 4.5 µM
IC50 [3]: 77 µM
IC50 [4]: > 300 µM

OC[C@H]1OC(n2c(S)nc3c(Cl)cc(Cl)cc32)[C@H](O)[C@@H]1O (stereo partly drawn)
IC50 [1]: > 100 µM
IC50 [2]: > 300 µM
IC50 [3]: > 100 µM
IC50 [4]: > 300 µM

OC[C@H]1OC(n2c(Cl)nc3c(Cl)c(Cl)ccc32)[C@H](O)[C@@H]1O (stereo partly drawn)
IC50 [1]: 16 µM
IC50 [2]: > 100 µM
IC90 [5]: 6 µM
IC50 [3]: > 100 µM
IC50 [4]: > 100 µM

OC[C@H]1OC(n2c(SCc3ccccc3)nc3c(Cl)cc(Cl)cc32)[C@H](O)[C@@H]1O (stereo partly drawn)
IC50 [1]: 41 µM
IC50 [2]: 122 µM
IC50 [3]: 32 µM
IC50 [4]: 140 µM

OC[C@H]1OC(n2c(Br)nc3c(Cl)cc(Cl)cc32)[C@H](O)[C@@H]1O (stereo partly drawn)
IC50 [1]: 1.6 µM
IC50 [2]: 150 µM
IC90 [5]: 2.1 µM
IC50 [3]: 127 µM
IC50 [4]: > 300 µM

O=C(O)P(=O)(O)O [FOSCARNET]
IC50 [3]: > 100 µM

Nc1nc2c(ncn2COC(CO)CO)c(=O)[nH]1 [GANCICLOVIR]
IC50 [2]: > 100 µM
IC90 [5]: 1.6 µM
IC50 [3]: > 100 µM
